Laboratory results as given in ChEMBL document CHEMBL2311425, “Histone deacetylase (HDAC) inhibitors with a novel connecting unit linker region reveal a selectivity profile for HDAC4 and HDAC5 with improved activity against chemoresistant cancer cells” (J Med Chem, 2013).

Key:
Histone deacetylase 2 = Histone deacetylase 2 (Homo sapiens, UniProt Q92769); assay: Inhibition of human HDAC2 by fluorescence assay
A2780 [1] = assay: Potentiation of 8 uM cisplatin-induced toxicity in 5 uM cisplatin resistant human A2780 cells at 0.5 uM pretreated for 48 hrs followed by 5 uM cisplatin treatment by MTT assay; assay type: functional
CAL-27 [2] = assay: Potentiation of 5 uM cisplatin-induced toxicity in 1 uM cisplatin resistant human CAL27 cells at 0.25 uM pretreated for 48 hrs followed by 1 uM cisplatin treatment by MTT assay; assay type: functional
CAL-27 [3] = assay: Potentiation of 45 uM cisplatin-induced toxicity in 1 uM cisplatin resistant human CAL27 cells at 1.5 uM pretreated for 48 hrs followed by 1 uM cisplatin treatment by MTT assay; assay type: functional
Histone deacetylase [4] = assay: Inhibition of HDAC in cisplatin resistant human CAL27 cells after 18 hrs by fluorescence assay; assay type: cell-based; settings: cal-27
A2780 [5] = assay: Potentiation of 20 uM cisplatin-induced toxicity in 5 uM cisplatin resistant human A2780 cells at 0.25 uM pretreated for 48 hrs followed by 5 uM cisplatin treatment by MTT assay; assay type: functional
MDA-MB-231 [6] = assay: Potentiation of 25 uM cisplatin-induced toxicity in 1 uM cisplatin resistant human MDA-MB-231 cells at 1 uM pretreated for 48 hrs followed by 1 uM cisplatin treatment by MTT assay; assay type: functional
CAL-27 [7] = assay: Potentiation of 5 uM cisplatin-induced toxicity in 1 uM cisplatin resistant human CAL27 cells at 0.5 uM pretreated for 48 hrs followed by 1 uM cisplatin treatment by MTT assay; assay type: functional
CAL-27 [8] = assay: Potentiation of 2.5 uM cisplatin-induced toxicity in 1 uM cisplatin resistant human CAL27 cells at 0.25 uM pretreated for 48 hrs followed by 1 uM cisplatin treatment by MTT assay; assay type: functional
MDA-MB-231 [9] = assay: Potentiation of 25 uM cisplatin-induced toxicity in 1 uM cisplatin resistant human MDA-MB-231 cells at 1.5 uM pretreated for 48 hrs followed by 1 uM cisplatin treatment by MTT assay; assay type: functional
MDA-MB-231 [10] = assay: Potentiation of 40 uM cisplatin-induced toxicity in 1 uM cisplatin resistant human MDA-MB-231 cells at 1 uM pretreated for 48 hrs followed by 1 uM cisplatin treatment by MTT assay; assay type: functional
MDA-MB-231 [11] = assay: Potentiation of cisplatin-induced toxicity in cisplatin resistant human MDA-MB-231 cells at 1 uM pretreated for 48 hrs followed by cisplatin treatment by MTT assay; assay type: functional
Method in brief: (§1)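 Resistant sublines pretreated 48 h with 1 μM HDAC inhibitor, then cisplatin over a concentration range for 72 h; MTT viability read at 544/690 nm. Cisplatin IC50 from four-parameter logistic fit of pooled data (≥3 experiments, triplicate); shift factor = IC50 of cisplatin alone divided by IC50 of the combination.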

CAL-27 [12] = assay: Potentiation of 45 uM cisplatin-induced toxicity in 1 uM cisplatin resistant human CAL27 cells at 0.25 uM pretreated for 48 hrs followed by 1 uM cisplatin treatment by MTT assay; assay type: functional
A2780 [13] = assay: Potentiation of 10 uM cisplatin-induced toxicity in 5 uM cisplatin resistant human A2780 cells at 1 uM pretreated for 48 hrs followed by 5 uM cisplatin treatment by MTT assay; assay type: functional
A2780 [14] = assay: Potentiation of 5 uM cisplatin-induced toxicity in 5 uM cisplatin resistant human A2780 cells at 1.5 uM pretreated for 48 hrs followed by 5 uM cisplatin treatment by MTT assay; assay type: functional
MDA-MB-231 [15] = assay: Potentiation of 25 uM cisplatin-induced toxicity in 1 uM cisplatin resistant human MDA-MB-231 cells at 0.25 uM pretreated for 48 hrs followed by 1 uM cisplatin treatment by MTT assay; assay type: functional
KYSE-510 [16] = assay: Potentiation of 1 uM cisplatin-induced toxicity in 0.5 uM cisplatin resistant human KYSE-510 cells at 1.5 uM pretreated for 48 hrs followed by 0.5 uM cisplatin treatment by MTT assay; assay type: functional
KYSE-510 [17] = assay: Potentiation of 8 uM cisplatin-induced toxicity in 0.5 uM cisplatin resistant human KYSE-510 cells at 0.25 uM pretreated for 48 hrs followed by 0.5 uM cisplatin treatment by MTT assay; assay type: functional
A2780 [18] = assay: Potentiation of 10 uM cisplatin-induced toxicity in 5 uM cisplatin resistant human A2780 cells at 0.5 uM pretreated for 48 hrs followed by 5 uM cisplatin treatment by MTT assay; assay type: functional
Histone deacetylase [19] = assay: Inhibition of HDAC in cisplatin resistant human KYSE-510 cells after 18 hrs by fluorescence assay; assay type: cell-based
A2780 [20] = assay: Potentiation of 20 uM cisplatin-induced toxicity in 5 uM cisplatin resistant human A2780 cells at 1 uM pretreated for 48 hrs followed by 5 uM cisplatin treatment by MTT assay; assay type: functional
CAL-27 [21] = assay: Potentiation of cisplatin-induced toxicity in cisplatin resistant human CAL27 cells at 1 uM pretreated for 48 hrs followed by cisplatin treatment by MTT assay; assay type: functional; method in brief: as §1
A2780 [22] = assay: Potentiation of 10 uM cisplatin-induced toxicity in 5 uM cisplatin resistant human A2780 cells at 0.25 uM pretreated for 48 hrs followed by 5 uM cisplatin treatment by MTT assay; assay type: functional
MDA-MB-231 [23] = assay: Potentiation of 40 uM cisplatin-induced toxicity in 1 uM cisplatin resistant human MDA-MB-231 cells at 1.5 uM pretreated for 48 hrs followed by 1 uM cisplatin treatment by MTT assay; assay type: functional
CAL-27 [24] = assay: Potentiation of 45 uM cisplatin-induced toxicity in 1 uM cisplatin resistant human CAL27 cells at 1 uM pretreated for 48 hrs followed by 1 uM cisplatin treatment by MTT assay; assay type: functional
CAL-27 [25] = assay: Potentiation of 45 uM cisplatin-induced toxicity in 1 uM cisplatin resistant human CAL27 cells at 0.5 uM pretreated for 48 hrs followed by 1 uM cisplatin treatment by MTT assay; assay type: functional
CAL-27 [26] = assay: Potentiation of 10 uM cisplatin-induced toxicity in 1 uM cisplatin resistant human CAL27 cells at 1.5 uM pretreated for 48 hrs followed by 1 uM cisplatin treatment by MTT assay; assay type: functional
MDA-MB-231 [27] = assay: Potentiation of […] cisplatin-induced toxicity in 1 uM cisplatin resistant human MDA-MB-231 cells at 1 uM pretreated for 48 hrs followed by 1 uM cisplatin treatment by MTT assay; assay type: functional
MDA-MB-231 [28] = assay: Potentiation of 5 uM cisplatin-induced toxicity in 1 uM cisplatin resistant human MDA-MB-231 cells at 0.5 uM pretreated for 48 hrs followed by 1 uM cisplatin treatment by MTT assay; assay type: functional

Histone deacetylase 2, sequence (Q92769 whole entry): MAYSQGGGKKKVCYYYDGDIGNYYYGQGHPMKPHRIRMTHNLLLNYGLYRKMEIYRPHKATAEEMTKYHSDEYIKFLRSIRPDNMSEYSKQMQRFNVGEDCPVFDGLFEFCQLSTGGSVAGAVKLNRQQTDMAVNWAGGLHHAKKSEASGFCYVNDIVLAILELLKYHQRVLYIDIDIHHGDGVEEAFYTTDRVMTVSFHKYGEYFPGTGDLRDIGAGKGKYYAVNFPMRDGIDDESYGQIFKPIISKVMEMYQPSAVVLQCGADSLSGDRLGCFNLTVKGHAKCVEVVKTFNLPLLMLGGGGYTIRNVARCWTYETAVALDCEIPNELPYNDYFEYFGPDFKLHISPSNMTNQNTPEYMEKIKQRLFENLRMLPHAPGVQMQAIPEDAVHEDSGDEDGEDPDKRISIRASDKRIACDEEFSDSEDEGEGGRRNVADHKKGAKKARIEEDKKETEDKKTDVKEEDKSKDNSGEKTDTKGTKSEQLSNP

IC50 (Histone deacetylase 2): 0.881 µM | IC50 (Histone deacetylase [4]): 0.36 µM | IC50 (Histone deacetylase [19]): 0.35 µM
SMILES: Cc1cc(C)cc(C(=O)NOCCCCCC(=O)NO)c1
Activity (A2780 [1]): Dose-dependent effect | fractional inhibitory concentration index (FICI) (A2780 [1]): 0.66 | Activity (CAL-27 [2]): Dose-dependent effect | Activity (CAL-27 [3]): Dose-dependent effect | fractional inhibitory concentration index (FICI) (CAL-27 [3]): 0.23 | Activity (A2780 [5]): Dose-dependent effect | fractional inhibitory concentration index (FICI) (A2780 [5]): 0.76 | Activity (MDA-MB-231 [6]): Dose-dependent effect | fractional inhibitory concentration index (FICI) (MDA-MB-231 [6]): 0.72 | Activity (CAL-27 [7]): Dose-dependent effect | fractional inhibitory concentration index (FICI) (CAL-27 [7]): 0.45 | Activity (CAL-27 [8]): Dose-dependent effect | Activity (MDA-MB-231 [9]): Dose-dependent effect | fractional inhibitory concentration index (FICI) (MDA-MB-231 [9]): 0.73 | Activity (MDA-MB-231 [10]): Dose-dependent effect | fractional inhibitory concentration index (FICI) (MDA-MB-231 [10]): 0.78 | Activity (MDA-MB-231 [11]): Dose-dependent effect | fold change (FC) (MDA-MB-231 [11]): 3.53 | Activity (CAL-27 [12]): Dose-dependent effect | fractional inhibitory concentration index (FICI) (CAL-27 [12]): 0.27 | Activity (A2780 [13]): Dose-dependent effect | fractional inhibitory concentration index (FICI) (A2780 [13]): 0.61 | Activity (A2780 [14]): Dose-dependent effect | fractional inhibitory concentration index (FICI) (A2780 [14]): 0.81 | Activity (MDA-MB-231 [15]): Dose-dependent effect | Activity (KYSE-510 [16]): Dose-dependent effect | fractional inhibitory concentration index (FICI) (KYSE-510 [16]): 0.05 | Activity (KYSE-510 [17]): Dose-dependent effect | fractional inhibitory concentration index (FICI) (KYSE-510 [17]): 0.18 | Activity (A2780 [18]): Dose-dependent effect | fractional inhibitory concentration index (FICI) (A2780 [18]): 0.69 | Activity (A2780 [20]): Dose-dependent effect | fractional inhibitory concentration index (FICI) (A2780 [20]): 0.49 | Activity (CAL-27 [21]): Dose-dependent effect | fold change (FC) (CAL-27 [21]): 21.6 | Activity (A2780 [22]): Dose-dependent effect | fractional inhibitory concentration index (FICI) (A2780 [22]): 0.78 | Activity (MDA-MB-231 [23]): Dose-dependent effect | fractional inhibitory concentration index (FICI) (MDA-MB-231 [23]): 0.84 | Activity (CAL-27 [24]): Dose-dependent effect | fractional inhibitory concentration index (FICI) (CAL-27 [24]): 0.27 | Activity (CAL-27 [25]): Dose-dependent effect | fractional inhibitory concentration index (FICI) (CAL-27 [25]): 0.31 | Activity (CAL-27 [26]): Dose-dependent effect | fractional inhibitory concentration index (FICI) (CAL-27 [26]): 0.2 | Activity (MDA-MB-231 [27]): Dose-dependent effect | fractional inhibitory concentration index (FICI) (MDA-MB-231 [27]): 0.75 | Activity (MDA-MB-231 [28]): Dose-dependent effect | fractional inhibitory concentration index (FICI) (MDA-MB-231 [28]): <0.2
